Measured values reported in ChEMBL document CHEMBL3813692, “Discovery of a Fluorinated Enigmol Analog with Enhanced in Vivo Pharmacokinetic and Anti-Tumor Properties” (ACS Med Chem Lett, 2016).
pIC50: −log10 of the molar value. The source made the active and inactive calls. The calls are words filed in the database; no cut-off is given here.

Key:
[1] = Lipophilicity, log P of the compound; format: physicochemical; conditions: octanol/water
[2] = Clearance in pre-cannulated Sprague-Dawley rat at 2 mg/kg, iv after […] to 8 hrs by LC-MS/MS analysis; format: ADME, organism-based; conditions: in vivo
Summary of the method: (§1)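 SD rats (n = 3–4 per group) received a single 2 mg/kg i.v. injection in PEG400/EtOH/Tween80/H2O (40:10:3:47). Plasma was sampled periodically and drug was quantified by LC-MS/MS. t1/2, Cl, Cmax and AUC were reported as mean ± SEM.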

[3] = Tmax in pre-cannulated Sprague-Dawley rat at 10 mg/kg administered via oral gavage after 0.5 to 24 hrs by LC-MS/MS analysis; format: ADME, organism-based; conditions: in vivo
Summary of the method: (§2)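 A single 10 mg/kg oral gavage was given to SD rats (n = 4 per group). Vehicle was 90:10 olive oil/EtOH or 95:5 PEG400/Tween80, depending on the analog. Plasma was collected periodically and drug was measured by LC-MS/MS; data are mean ± SEM.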

[4] = Cmax in pre-cannulated Sprague-Dawley rat at 10 mg/kg administered via oral gavage after 0.5 to 24 hrs by LC-MS/MS analysis; format: ADME, organism-based; parameters: dose 10 mg/kg, route oral; conditions: in vivo; summary of the method: as §2
[5] = Terminal half-life in pre-cannulated Sprague-Dawley rat at 10 mg/kg administered via oral gavage after 0.5 to 24 hrs by LC-MS/MS analysis; format: ADME, organism-based; conditions: in vivo, read-out: beta t1/2 (converted); summary of the method: as §2
[6] = AUC(0 to t) in pre-cannulated Sprague-Dawley rat at 10 mg/kg administered via oral gavage after 0.5 to 24 hrs by LC-MS/MS analysis; format: ADME, organism-based; parameters: time upper 24 hr, time lower 0.5 hr, dose 10 mg/kg, route oral; conditions: in vivo; summary of the method: as §2
[7] = Oral bioavailability in pre-cannulated Sprague-Dawley rat at 10 mg/kg administered via gavage after 0.5 to 24 hrs by LC-MS/MS analysis; format: ADME, organism-based; conditions: in vivo
[8] = Drug uptake in pre-cannulated Sprague-Dawley rat RBC at 10 mg/kg administered via oral gavage after 24 hrs by LC-MS/MS analysis; format: ADME, organism-based, Erythrocyte; conditions: red blood cells, read-out: Drug uptake
Summary of the method: (§3)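 After one 10 mg/kg oral gavage to SD rats (n = 4 per group), red blood cells, brain, lung, liver, kidney and prostate were harvested at 24 h. Drug levels were quantified by LC-MS/MS.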

[9] = Drug uptake in pre-cannulated Sprague-Dawley rat brain at 10 mg/kg administered via oral gavage after 24 hrs by LC-MS/MS analysis; format: ADME, organism-based; conditions: read-out: Drug uptake; summary of the method: as §3
[10] = Drug uptake in pre-cannulated Sprague-Dawley rat lung at 10 mg/kg administered via oral gavage after 24 hrs by LC-MS/MS analysis; format: ADME, organism-based; conditions: read-out: Drug uptake; summary of the method: as §3
[11] = Drug uptake in pre-cannulated Sprague-Dawley rat liver at 10 mg/kg administered via oral gavage after 24 hrs by LC-MS/MS analysis; format: ADME, organism-based; conditions: read-out: Drug uptake; summary of the method: as §3
[12] = Drug uptake in pre-cannulated Sprague-Dawley rat kidney at 10 mg/kg administered via oral gavage after 24 hrs by LC-MS/MS analysis; format: ADME, organism-based; conditions: read-out: Drug uptake; summary of the method: as §3
[13] = Drug uptake in pre-cannulated Sprague-Dawley rat prostate gland at 10 mg/kg administered via oral gavage after 24 hrs by LC-MS/MS analysis; format: ADME, organism-based; conditions: read-out: Drug uptake; summary of the method: as §3
[14] = system: Plasma; experiment: Drug uptake in pre-cannulated Sprague-Dawley rat plasma at 10 mg/kg administered via oral gavage after 1 hr by LC-MS/MS analysis; format: ADME, organism-based; conditions: in vivo; summary of the method: as §2
[15] = system: PC-3; experiment: Antitumor activity against human PC3 cells xenografted in athymic NCr-nu/nu mouse assessed as tumor growth inhibition at 3 mg/kg, qd administered via oral gavage measured every 2 to 3 days; format: functional, organism-based
Summary of the method: (§4)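 Nude mice with palpable subcutaneous PC-3 tumors (n = 9–11 per group) were dosed once daily by oral gavage. Study 1 used 3 or 10 mg/kg in 95:5 olive oil/EtOH vehicle; study 2 used 10 or 30 mg/kg in 95:5 PEG400/Tween80 vehicle. Tumor volume and body weight were measured periodically. Tumor growth was analysed by a repeated-measures linear mixed model with autoregressive covariance; weight change by one-way ANOVA with Sidak's test.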

[16] = system: PC-3; experiment: Antitumor activity against human PC3 cells xenografted in athymic NCr-nu/nu mouse assessed as tumor growth inhibition at 10 mg/kg, qd administered via oral gavage measured every 2 to 3 days; format: functional, organism-based; summary of the method: as §4
[17] = system: Mus musculus; experiment: Toxicity in athymic NCr-nu/nu mouse xenografted with human PC3 cells assessed as change in body weight at 3 mg/kg administered via oral gavage measured every 2 to 3 days; format: organism-based, PC-3; conditions: in vivo; summary of the method: as §4
[18] = system: Mus musculus; experiment: Toxicity in athymic NCr-nu/nu mouse xenografted with human PC3 cells assessed as change in body weight at 10 mg/kg administered via oral gavage measured every 2 to 3 days; format: organism-based, PC-3; conditions: in vivo; summary of the method: as §4
[19] = Octanol-buffer partition co-efficient, log D of the compound at 100 uM at pH 7.4 by shake-flask method; format: physicochemical
[20] = Drug uptake in tumor of human PC3 cells xenografted in athymic NCr-nu/nu mouse at 3 mg/kg, qd administered via oral gavage measured 24 hrs post last dose by LC-MS/MS analysis; format: ADME, organism-based, Neoplasm, PC-3; conditions: read-out: Drug uptake
Summary of the method: (§5)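 Tumors were harvested at the end of daily oral-gavage xenograft studies in nude mice bearing PC-3 tumors (3, 10 or 30 mg/kg). Drug accumulation in tumor was measured by LC-MS/MS and reported as mean ± SEM.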

[21] = Drug uptake in tumor of human PC3 cells xenografted in athymic NCr-nu/nu mouse at 10 mg/kg, qd administered via oral gavage measured 24 hrs post last dose by LC-MS/MS analysis; format: ADME, organism-based, Neoplasm, PC-3; conditions: read-out: Drug uptake; summary of the method: as §5
[22] = system: LNCaP; experiment: Cytotoxicity against human LNCAP cells assessed as reduction in cell viability after 24 hrs by WST-1 assay; format: functional, cell-based
Summary of the method: (§6)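 Cells were exposed to compound for 24 h (n = 3–4), and viability was read as mitochondrial activity by WST-1. IC50 and IC90 were derived from concentration–response curves and reported as mean ± SEM.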

[23] = Cytotoxicity against human PC3 cells assessed as reduction in cell viability after 24 hrs by WST-1 assay; format: functional, cell-based; conditions: PC-3, 24 h; summary of the method: as §6
[24] = Tmax in pre-cannulated Sprague-Dawley rat at 2 mg/kg, iv after […] to 8 hrs by LC-MS/MS analysis; format: ADME, organism-based; conditions: in vivo; summary of the method: as §1
[25] = Cmax in pre-cannulated Sprague-Dawley rat at 2 mg/kg, iv after […] to 8 hrs by LC-MS/MS analysis; format: ADME, organism-based; parameters: dose 2 mg/kg, route intravenous; conditions: in vivo; summary of the method: as §1
[26] = Terminal half-life in pre-cannulated Sprague-Dawley rat at 2 mg/kg, iv after […] to 8 hrs by LC-MS/MS analysis; format: ADME, organism-based; conditions: in vivo, read-out: beta t1/2 (converted); summary of the method: as §1
[27] = AUC(0 to t) in pre-cannulated Sprague-Dawley rat at 2 mg/kg, iv after […] to 8 hrs by LC-MS/MS analysis; format: ADME, organism-based; parameters: time upper 8 hr, dose 2 mg/kg, route intravenous; conditions: in vivo; summary of the method: as §1
[28] = system: Plasma; experiment: Drug uptake in pre-cannulated Sprague-Dawley rat plasma at 10 mg/kg administered via oral gavage after 2 hrs by LC-MS/MS analysis; format: ADME, organism-based; conditions: in vivo; summary of the method: as §2
[29] = system: Mus musculus; experiment: Toxicity in athymic NCr-nu/nu mouse xenografted with human PC3 cells assessed as change in body weight at 30 mg/kg administered via oral gavage measured every 2 to 3 days; format: organism-based, PC-3; conditions: in vivo; summary of the method: as §4
[30] = Drug uptake in tumor of human PC3 cells xenografted in athymic NCr-nu/nu mouse at 30 mg/kg, qd administered via oral gavage measured 24 hrs post last dose by LC-MS/MS analysis; format: ADME, organism-based, Neoplasm, PC-3; conditions: read-out: Drug uptake; summary of the method: as §5

Compound | clearance [2] | Tmax [3] | Cmax [4] | half-life [5] | AUC(0-t) [6] | bioavailability [7] | concentration at 24 h [8] | concentration at 24 h [9] | concentration at 24 h [10] | concentration at 24 h [11] | concentration at 24 h [12] | concentration at 24 h [13] | TGI [16] | Activity [18] | logD at 100 µM [19] | concentration at 24 h [21] | pIC50 [22] | IC90 [22] | pIC50 [23] | IC90 [23] | other results
CCCCCC(O)C(F)(F)F (stereo not given) | – | – | – | – | – | – | – | – | – | – | – | – | – | – | – | – | – | – | – | – | logP [1]: 1.14
C[C@H](N)[C@@H](O)C[C@@H](O)CCCCCCCCCCCCC(F)(F)F | 136 mL/min/kg | 12 h | 0.193 µM | 5.5 h | 2.34 µM·h | 68% | 0.153 µM | 6.01 µM | 18.7 µM | 1.94 µM | 4.74 µM | 3.46 µM | inactive | 11.6% | 3.24 | 25.3 µM | 4.95 | 19.2 µM | 4.67 | 24.4 µM | Drug uptake [14]: Not Active; TGI [15]: inactive; Activity [17]: Non-toxic; concentration at 24 h [20]: 3.23 µM; Tmax [24]: 4.8 min; Cmax [25]: 1.68 µM; half-life [26]: 1.3 h; AUC(0-t) [27]: 0.688 µM·h
OC(F)(F)CF | – | – | – | – | – | – | – | – | – | – | – | – | – | – | – | – | – | – | – | – | logP [1]: 0.36
CCCCCCCCCCCCC[C@H](O)C[C@H](O)[C@H](C)N [ENIGMOL] | 76.2 mL/min/kg | 8 h | 0.0846 µM | 8.3 h | 0.832 µM·h | 11% | 0.041 µM | 3.25 µM | 5.34 µM | 1.06 µM | 1.35 µM | 0.766 µM | Active | Non-toxic | 3.5 | 1.6 µM | 4.93 | 19.6 µM | 4.92 | 14 µM | Drug uptake [14]: Not Active; TGI [15]: inactive; Activity [17]: Non-toxic; concentration at 24 h [20]: 1.05 µM; Tmax [24]: 4.8 min; Cmax [25]: 2.45 µM; half-life [26]: 4 h; AUC(0-t) [27]: 1.45 µM·h
CCCCCCCCCCCCC(F)(F)[C@H](O)C[C@H](O)[C@H](C)N | 34 mL/min/kg | 8 h | 0.119 µM | 9.9 h | 1.47 µM·h | 10% | 0.936 µM | 16.1 µM | 44.5 µM | 9.29 µM | 14.8 µM | 6.94 µM | Active | Non-toxic | 1.73 | 23.6 µM | 4.87 | 16.7 µM | 4.93 | 15.3 µM | Drug uptake [28]: Not Active; Activity [29]: Non-toxic; concentration at 24 h [30]: 62 µM; Tmax [24]: 4.8 min; Cmax [25]: 4.4 µM; half-life [26]: 5.7 h; AUC(0-t) [27]: 2.91 µM·h
